Experimental data from article PMC10917149 (European journal of medicinal chemistry, 2023).
“Also recorded” adds a separate entry of the source. Where two headings read alike, the source gives them in different places.

Assays:
[1] = tested on: AI-sensitive GPCRs; experiment: Competition for [3H]WIN55212-2 binding in HEK293 cell membranes; parameters: species or system human
Outline: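 P2 membrane fractions were prepared from independent HEK293 cultures, which lack CB1R and CB2R. Membranes were incubated with [³H]WIN55212-2 and increasing concentrations of test compound, and specific binding was measured by filtration. Nonspecific binding was defined with 1 μM unlabelled WIN55212-2.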

[2] = tested on: mouse CB2R; conditions: cited from earlier work
[3] = molecular target: human CB1R (Homo sapiens, UniProt P21554); experiment: CB1R internalization in HEK293 cells stably expressing HA-tagged CB1R; type: cell-based; conditions: AI compounds tested at 3 μM
Outline: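 Human CB1R carrying an HA tag was expressed in cultured HEK293 cells. Test compound was applied at 3 μM, with CP55940 at 1 μM as the positive control. Internalization was read as % of vehicle control. Data are mean ± SEM of 3–5 independent experiments, compared by one-way ANOVA with Bonferroni post-test.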

[4] = molecular target: human CB2R (Homo sapiens, UniProt P34972); experiment: CB2R internalization in HEK293 cells stably expressing HA-tagged CB2R; type: cell-based; conditions: AI compounds tested at 3 μM
Outline: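 HA-tagged human CB2R was expressed heterologously in cultured HEK293 cells. Test compound was given at 3 μM, with or without the CB2R antagonist AM630 at 1 μM; CP55940 at 1 μM served as the positive control. Internalization was expressed as % of vehicle control. Mean ± SEM of 3–5 independent experiments; one-way ANOVA with Bonferroni post-test.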

[5] = tested on: CB1R and CB2R; experiment: Competition for [3H]CP55940 binding in HEK293 cell membranes; parameters: species or system human; conditions: HEK293 cell membranes without heterologous CB1R/CB2R
[6] = tested on: AI-sensitive GPCRs; experiment: [35S]GTPγS binding in HEK293 cell membranes; type: biochemical, human; conditions: for [35S]GTPγS response after pertussis toxin: PTX 100 ng/ml pretreatment of HEK293 cells for 20 h
[7] = read-out: KiHigh (AIHigh binding sites), high affinity site

Sequence of human CB1R (P21554 whole entry): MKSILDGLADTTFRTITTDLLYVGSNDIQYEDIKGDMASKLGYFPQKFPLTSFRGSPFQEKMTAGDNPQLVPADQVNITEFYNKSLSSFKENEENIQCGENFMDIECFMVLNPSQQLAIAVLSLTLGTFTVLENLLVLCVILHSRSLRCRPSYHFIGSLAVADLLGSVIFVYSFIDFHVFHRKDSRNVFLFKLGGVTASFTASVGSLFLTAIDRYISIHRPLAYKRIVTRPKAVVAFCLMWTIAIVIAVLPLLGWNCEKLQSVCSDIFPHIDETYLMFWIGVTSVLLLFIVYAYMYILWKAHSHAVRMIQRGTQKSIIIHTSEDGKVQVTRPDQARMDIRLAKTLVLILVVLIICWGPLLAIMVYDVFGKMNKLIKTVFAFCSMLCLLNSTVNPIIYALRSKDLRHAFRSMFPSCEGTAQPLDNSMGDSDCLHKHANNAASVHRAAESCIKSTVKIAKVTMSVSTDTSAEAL
Sequence of human CB2R (P34972 whole entry): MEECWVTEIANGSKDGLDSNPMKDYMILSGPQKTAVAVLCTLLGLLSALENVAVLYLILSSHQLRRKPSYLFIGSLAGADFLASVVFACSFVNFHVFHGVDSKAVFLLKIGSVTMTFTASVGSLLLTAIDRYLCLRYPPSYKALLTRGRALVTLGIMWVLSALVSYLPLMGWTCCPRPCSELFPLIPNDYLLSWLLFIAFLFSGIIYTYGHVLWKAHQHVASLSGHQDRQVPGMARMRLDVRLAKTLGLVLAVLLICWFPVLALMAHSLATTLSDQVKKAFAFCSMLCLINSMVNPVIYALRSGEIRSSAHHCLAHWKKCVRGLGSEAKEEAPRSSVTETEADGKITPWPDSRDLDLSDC

Cc1ccc(C(=O)c2c3n(c4ccccc24)CCCC3)c2ccccc12 [Compound 4]
manner of competition for [3H]WIN55212-2 binding (biphasic / monophasic) [1]: biphasic | activation of mouse CB2R measured by receptor internalization [2]: do not activate | CB1R internalization (in words) [3]: retained significant activity; also recorded: stimulate significant CB1R internalization | CB2R internalization (in words) [4]: stimulated significant CB2R internalization; also recorded: activate

C1=C(CCN2CCOCC2)c2ccccc2/C1=C/c1cccc2ccccc12 [Compound 32, reference compound]
competition for [3H]WIN55212-2 binding (in words) [1]: weakly competes

Cc1c(C(=O)c2cccc3ccccc23)c2cccc3c2n1[C@H](CN1CCOCC1)CO3 [WIN55212–3, reference compound]
competition for [3H]WIN55212-2 binding (in words) [1]: absence of competition

Cc1ccc(C(=O)c2c(C)n(CCN3CCOCC3)c3cnccc23)c2ccccc12 [Compound 13]
manner of competition for [3H]WIN55212-2 binding (biphasic / monophasic) [1]: biphasic | Ki [1, 7]: 5.8 nM

Cc1ccc(C(=O)c2c(C)n(CCN3CCOCC3)c3cc(Cl)cc(Cl)c23)c2ccccc12 [Compound 11]
competition for [3H]WIN55212-2 binding (in words) [1]: inactive | binding at 1 μM ([1]; at 1 μM): no measurable binding

Cc1c(C(=O)NN2CCCCC2)nn(-c2ccc(Cl)cc2Cl)c1-c1ccc(Cl)cc1 [SR141617]
competition for [3H]CP55940 binding (in words) [5]: failed to compete

CCCCCCC(C)(C)c1ccc([C@@H]2C[C@H](O)CC[C@H]2CCCO)c(O)c1 [CP55940]
competition for [3H]CP55940 binding (in words) [5]: failed to compete

Cc1ccc(C(=O)c2c(C)n(CCN3CCOCC3)c3ccc(Cl)cc23)c2ccccc12 [Compound 9]
manner of competition for [3H]WIN55212-2 binding (biphasic / monophasic) [1]: biphasic | Ki [1, 7]: 10 nM | Ki ([1]; read-out: KiLow (AILow binding sites), low affinity site): 2300 nM

Cc1ccc(C(=O)c2c(C)n(CCN3CCOCC3)c3ccccc23)c2ccccc12 [Compound 2]
manner of competition for [3H]WIN55212-2 binding (biphasic / monophasic) [1]: biphasic | Ki [1, 7]: 0.8 nM | activation of mouse CB2R measured by receptor internalization [2]: do not activate | CB1R internalization (in words) [3]: retained significant activity; also recorded: stimulate significant CB1R internalization | CB2R internalization (in words) [4]: stimulated significant CB2R internalization; also recorded: activate

CC1=C(CCN2CCOCC2)c2ccccc2/C1=C/c1cccc2ccccc12 [Compound 34, reference compound]
competition for [3H]WIN55212-2 binding (in words) [1]: does not compete; also recorded: no significant competition

SR144528
competition for [3H]CP55940 binding (in words) [5]: failed to compete

CCn1c(C)c(C(=O)c2ccc(OC)cc2)c2ccccc21 [Compound 14]
competition for [3H]WIN55212-2 binding (in words) [1]: inactive

Cc1c(C(=O)c2cccc3ccccc23)c2cccc3c2n1[C@@H](CN1CCOCC1)CO3 [WIN55212-2, reference compound]
manner of competition for [3H]WIN55212-2 binding (biphasic / monophasic) [1]: biphasic | Ki ([1]; read-out: KiHigh, high affinity site of biphasic competition curve): 0.043 nM | Ki ([1]; read-out: KiLow, low affinity site of biphasic competition curve): 7.2 nM

Cc1c(C(=O)c2cccc3ccccc23)c2ccccc2n1C [JWH-042, reference compound]
manner of competition for [3H]WIN55212-2 binding (biphasic / monophasic) [1]: biphasic

COc1ccc2c(C(=O)c3ccc(C)c4ccccc34)c(C)n(CCN3CCOCC3)c2c1 [Compound 8]
stimulation of [35S]GTPγS binding (in words) [6]: increase

Cc1ccc(C(=O)c2c(C)n(C)c3ccccc23)c2ccccc12 [JWH-450, reference compound]
manner of competition for [3H]WIN55212-2 binding (biphasic / monophasic) [1]: biphasic

Cc1ccc(C(=O)c2c(C)n(CCN3CCOCC3)c3ncccc23)c2ccccc12 [Compound 12]
enhanced activity at AIHigh versus AILow [1]: ~ 1000 fold | manner of competition for [3H]WIN55212-2 binding (biphasic / monophasic) [1]: biphasic | Ki [1, 7]: 0.4 nM | stimulation of [35S]GTPγS binding (in words) [6]: increase | [35S]GTPγS response after pertussis toxin [6]: pertussis toxin-sensitive | activation of mouse CB2R measured by receptor internalization [2]: do not activate | CB1R internalization (in words) [3]: retained significant activity; also recorded: stimulate significant CB1R internalization | CB2R internalization (in words) [4]: stimulated significant CB2R internalization; also recorded: activate

CCn1c(C)c(C(=O)c2ccc(C)c3ccccc23)c2ccccc21 [JWH-451, reference compound]
manner of competition for [3H]WIN55212-2 binding (biphasic / monophasic) [1]: biphasic | Ki [1, 7]: 1.5 nM | stimulation of [35S]GTPγS binding (in words) [6]: increases | [35S]GTPγS response after pertussis toxin [6]: significantly reduced | [35S]GTPγS response in presence of CB1R and CB2R antagonists ([6]; SR141617 (1 μM) and SR144528 (1 μM)): insensitive; also recorded: not affected | activation of mouse CB2R measured by receptor internalization [2]: do not activate | CB1R internalization (in words) [3]: inactive | CB2R internalization (in words) [4]: stimulated significant CB2R internalization; also recorded: activate

Cc1ccc(C(=O)c2c(C)n(CCN3CCOCC3)c3cc(Cl)ccc23)c2ccccc12 [Compound 10]
KiLow (AILow binding sites) ([1]; low affinity site): undetectable | stimulation of [35S]GTPγS binding (in words) [6]: increase | [35S]GTPγS response after pertussis toxin [6]: pertussis toxin-sensitive

COc1ccc2c(c1)c(C(=O)c1ccc(C)c3ccccc13)c(C)n2CCN1CCOCC1 [Compound 7]
competition for [3H]WIN55212-2 binding (in words) [1]: inactive; also recorded: loss of binding

CC1=C(CCN2CCOCC2)c2ccccc2/C1=C\c1cccc2ccccc12 [Compound 33, reference compound]
competition for [3H]WIN55212-2 binding (in words) [1]: compete | stimulation of [35S]GTPγS binding (in words) [6]: stimulated

C1=C(CCN2CCOCC2)c2ccccc2/C1=C\c1cccc2ccccc12 [Compound 31, reference compound]
competition for [3H]WIN55212-2 binding (in words) [1]: compete | stimulation of [35S]GTPγS binding (in words) [6]: stimulated

Cc1ccc(C(=O)c2c(C)n(CC(F)(F)F)c3ccccc23)c2ccccc12 [Compound 5]
activation of mouse CB2R measured by receptor internalization [2]: do not activate | CB1R internalization (in words) [3]: inactive | CB2R internalization (in words) [4]: stimulated significant CB2R internalization; also recorded: activate
